# High-throughput results from PubChem BioAssay.
# Most compounds without a hit are left out; they make up all but 1.8% or so of the library.
# NR2E3 ag-1 – agonists of human nuclear receptor NR2E3; 320,000 compounds, 0.12% hits; Q9Y5X4; inhibition of corepressor binding, % at 4.78 µM; GST-NR2E3/biotin-RetCOR TR-FRET, 1536-well;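 active = percent inhibition above the cutoff of mean plus 3 SD of all tested compounds, set per screening campaign, cut at about 20% in these data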
#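 Format: 1536-well format; test system: GST-NR2E3 and biotin-RetCOR proteins; read-out basis: percent inhibition of TR-FRET ratio; timing: 5 h incubation at 4 °C; detection: time-resolved FRET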
# 697 NFkB inh – lowers PMA/ionomycin-induced NF-kB signal in 697 B cells; 697 B-cell NF-kB luciferase reporter, 16 h; inhibition, % at 4 µM; 330,000 compounds, 0.33% hits; in the data active = inhibition above about 35%
# Jurkat NFkB inh – inhibitors of the PMA/ionomycin-induced NF-kB reporter in Jurkat cells; PMA/ionomycin-induced NF-kB luciferase reporter, luminescence; inhibition, % at 4 µM; 330,000 compounds, 0.53% hits; AID 435003; in the data active = inhibition above about 50%
# Gli-Sufu antag – Gli-Sufu pathway antagonism; 340,000 compounds, 0.74% hits; Sufu-KO-LIGHT fibroblasts, Gli luciferase reporter luminescence; inhibition, % at 5 µM; AID 588413;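 active = inhibition above about 55%, limit read from the data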
# NR2E3 ag-2 – human photoreceptor-specific nuclear receptor agonism. inhibition of corepressor binding, % at 3.98 µM. AID 602229. CHO-S Gal4-NCOR/VP16-NR2E3 two-hybrid, luciferase. Q9Y5X4. 360,000 compounds, 0.35% hits;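 active = inhibition above the mean of all tested compounds plus 3 SD, cut at about 70% in these data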;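 also: higher means lower luciferase signal from less NR2E3 corepressor binding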
# GalR3 antag – blocks the human galanin receptor 3. 360,000 compounds, 0.44% hits. HEK293 GalR3-CNG cAMP membrane potential fluorescence; galR3 body fused to GalR1 C-terminus. AID 651719. inhibition, % at 3 µM;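 active = inhibition above the screen-wide average plus 3 SD, cut at about 13% in these data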;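 also: forskolin and galanin both at EC90 stimulate the cells; cAMP rise reported by CNG channel membrane potential dye signal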
# Target sequence (O60755 1-299 limits assumed): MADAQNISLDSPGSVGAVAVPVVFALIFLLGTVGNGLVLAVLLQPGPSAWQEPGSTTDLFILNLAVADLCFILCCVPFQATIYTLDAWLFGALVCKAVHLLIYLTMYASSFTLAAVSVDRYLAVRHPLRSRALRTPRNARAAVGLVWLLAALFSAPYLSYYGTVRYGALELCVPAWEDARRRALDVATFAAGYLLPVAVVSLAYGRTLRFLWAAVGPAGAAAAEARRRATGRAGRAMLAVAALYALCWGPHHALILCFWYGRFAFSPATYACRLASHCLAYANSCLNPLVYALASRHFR
# Jurkat NFkB conf – inhibitors of the PMA/ionomycin-induced NF-kB reporter in Jurkat cells, retest; 2,700 compounds, 27% hits; shares compounds with Jurkat NFkB inh; inhibition, % at 4 µM; Jurkat NF-kB luciferase, 16 h;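 active = inhibition reaching about 45% at 4 µM in either replicate, limit read from the data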
# Hits are given with their value; . = inactive; / = no result given.
SMILES,NR2E3 ag-1,697 NFkB inh,Jurkat NFkB inh,Gli-Sufu antag,NR2E3 ag-2,GalR3 antag,Jurkat NFkB conf
CCc1cc2c(=O)nc3n(c2s1)Cc1ccccc1/C3=C(/O)c1cccc([N+](=O)[O-])c1,.,.,69,.,.,/,51
O=C(O)/C=C1\NC(=O)c2ccccc21,.,.,.,.,.,.,/
CCOC(=O)c1[nH]c(C)c(C(=O)c2cc(F)ccc2F)c1C,.,.,77,.,.,.,.
CC(=O)/C(N=Nc1ccc2c(c1)OCO2)=C(\C)O,.,.,.,.,.,.,/
CC(C)C(=O)N[C@H]1CCC2C3CC=C4C[C@@H](O)CC[C@]4(C)C3CC[C@@]21C (some centres not stated),/,.,.,.,.,.,/
COCC(=O)N1C[C@H]2CON(C)[C@H]2C[C@H]1c1cccc(-c2cc(Cl)cc(Cl)c2)c1,/,/,/,/,/,.,/
C[C@@H]1CN(c2ccc(N3CCNC[C@@H]3C)cc2C#N)C[C@H](C)O1,/,/,/,/,/,.,/
CCCC(=O)Nc1ccc2nn(-c3ccc(OC)cc3)nc2c1,.,.,.,.,.,.,/
CCOc1ccc(-c2cc(CCCC(=O)N3CCN(c4ccc(OC)cc4)CC3)no2)cc1,.,.,.,.,.,/,/
COc1cc(-c2noc(C)c2-c2ccc(N(C)C)nc2)cc(OC)c1OC,.,.,71,.,.,.,58
CC1CCC(C(C)C)C(OC(=O)COC(=O)c2cccn2C)C1 (configuration not stated),.,.,.,.,.,.,/
CCc1cccc2c(C(=O)CN3C(=O)NC4(CCCCCC4)C3=O)c[nH]c12,.,.,94,.,.,.,.
CC(C)(C)[C@H](N)C(=O)N[C@H]1CCC2C3CC=C4C[C@@H](O)CC[C@]4(C)C3CC[C@@]21C (some centres not stated),/,.,61,.,.,.,.
CN1CCN(c2ccccc2NC(=O)c2ccc(-c3ccc(Br)cc3)o2)CC1,.,.,50,.,.,/,.
COc1cc(C(=O)Nc2ccc3c(c2)ncn3C)cc(OC)c1OC,.,.,52,/,.,.,.
CCc1nnc(NC(=O)C(CC)CC)s1,.,.,.,.,.,.,/
CC(=O)C1=C(C)N(Cc2ccc(F)cc2)C(=S)NC1c1cccc(F)c1 (configuration not stated),/,/,/,/,/,.,/
COc1cc2c(cc1OC)C(C(=O)O)C(c1ccc3c(c1)OCO3)N(C)C2=O (configuration not stated),/,/,/,/,/,.,/
CC(=O)c1c(C)oc2ccc(NS(=O)(=O)c3cccs3)cc12,.,.,.,.,.,.,/
CCOc1cc(N2CCOCC2)c(OCC)cc1NC(=O)c1cc(S(=O)(=O)N2CCOCC2)ccc1F,/,.,62,.,.,.,.
CCOc1ccc2c(c1)sc(N)[n+]2Cc1cc(C)cc2cccnc12,.,.,62,.,.,.,51
CN(C)Cc1ccc(-c2nc3cccc4c3n2CCNC4=O)cc1,.,.,57,.,.,.,.
COc1cc(N/N=C/c2ccc(N(C)C)cc2)ncn1,.,.,.,.,.,.,.
CC[n+]1c(/C=C/c2ccc(OC(C)=O)c(OC)c2)ccc2ccccc21,/,.,.,.,.,.,/
CC(C)(C)c1ccc(NC(=O)c2ccccc2)c([N+](=O)[O-])c1,.,.,.,.,.,.,.
SMILES,NR2E3 ag-1,697 NFkB inh,Jurkat NFkB inh,Gli-Sufu antag,NR2E3 ag-2,GalR3 antag,Jurkat NFkB conf
CCOC(=O)N1CCN(c2c(NCc3ccc(Cl)cc3)c(=O)c2=O)CC1,.,.,.,.,.,.,/
Cc1c(C(=O)C(=O)N2c3ccc(F)cc3CCC2C)c2ccccc2n1C (configuration not stated),.,.,65,.,.,.,.
CCOc1cc(S(=O)(=O)NCc2ccc(OC)cc2)c(OCC)cc1-n1cnnn1,.,.,57,.,.,.,.
O=C(Nc1ccccc1C(=O)NCC1CC1)c1cccs1,/,/,/,/,/,.,/
CC(=O)Nc1ccc(-c2ccnc3c2CC(C(=O)Nc2ccc4c(c2)OCO4)O3)cc1 (configuration not stated),/,/,/,/,.,.,/
Cc1cc(C(=O)CSc2nnc(N)s2)c(C)n1Cc1cccs1,.,.,.,.,.,.,.
COc1ccc(CCNc2cc(N3CCN(C(=O)c4ccccc4F)CC3)ccc2[N+](=O)[O-])cc1OC,.,.,58,.,.,.,67
C[C@@H]1ON(C)[C@H]2C[C@H]3c4[nH]c5cccc(-c6cccc(F)c6)c5c4CCN3C(=O)[C@@H]12,/,/,/,/,/,.,/
Cc1nc(NC2=NCN(CCCN3CCOCC3)CN2)nc2c(C)cccc12,.,.,64,.,.,/,.
Cc1cccc(C=NNc2cc(C)c3cccc(C)c3n2)n1,/,/,/,/,/,.,/
COC(=O)[C@]12C[C@H](CC(=O)N3CCCCC3)C(=O)N(Cc3ccccc3)C1=C[C@H](C1CCCC1)O[C@@H]2C,/,/,/,/,/,.,/
COc1ccc(C(=O)Nc2ccc(Cl)cc2C(=O)NCc2ccco2)cc1,.,.,52,.,.,.,.
C[C@H]1CN([C@@H](C)CO)S(=O)(=O)c2ccc(Br)cc2O[C@H]1CN(C)C(=O)c1ccccc1F,/,/,/,/,/,.,/
Cc1ccc(S(=O)(=O)N2C[C@@H]3[C@H]4CC[C@H](C4)[C@@H]3[C@@H](C)[C@@H]2c2cn(Cc3ccccc3)c3ncccc23)cc1,/,.,/,.,.,.,/
Cc1ccnc(NC(=O)Nc2ccc(Br)cc2Cl)c1,.,.,.,.,.,.,.
CN1CCC(NCCC(c2ccc(F)cc2)c2ccc(Cl)cc2)CC1 (configuration not stated),/,.,72,.,.,.,.
N#Cc1c(N2CCCC(O)C2)nc(N)c2c(N)nc3c(c12)CC(=O)N3C12CC3CC(CC(C3)C1)C2 (configuration not stated),.,.,85,.,.,.,.
CN(C)c1ccc(/C=C/c2cc[n+]([O-])cc2)cc1,.,.,.,/,/,/,/
COc1ccc(NC(=O)c2ccc3ccccc3c2)cc1,.,.,.,.,.,.,.
C[C@@H]1CCCCO[C@@H](CN(C)C(=O)NC2CCCCC2)[C@@H](C)CN([C@H](C)CO)C(=O)c2cc(N(C)C)ccc2O1,/,/,/,/,/,.,/
CN(c1cccnc1)c1ccc(NC(=O)Cc2c[nH]c3ccccc23)cc1-c1ccc(C(C)(C)C)cc1,/,/,/,/,/,.,/
O=C(CCN1C(=O)C2CCCCC2C1=O)Nc1nc2ccc(F)cc2s1 (configuration not stated),.,.,.,.,.,.,.
Cn1cnc([N+](=O)[O-])c1Sc1nnc(-c2ccccc2)c(-c2ccccc2)n1,/,/,/,/,/,.,/
Cc1cc(=O)oc2cc(OCc3c(F)cccc3Cl)ccc12,/,/,/,/,/,.,/
